ChEMBL document CHEMBL2203081 (Bioorg Med Chem Lett, 2012)
The source made the active and inactive calls. The rule behind the calls is not given here.

What was measured:
[1] = target: Casein kinase I isoform gamma-2 (Homo sapiens) (UniProt P78368); test: Inhibition of CSNK1G2 assessed as residual activity at 10 uM relative to control
How it was run: (§1)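 Competition kinase-binding assay (KINOMEscan) across a non-redundant panel of 329 kinases beyond the radiometric panel; residual binding expressed relative to control.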

[2] = target: Macrophage colony-stimulating factor 1 receptor (Homo sapiens) (UniProt P07333); test: Inhibition of CSF1R assessed as residual activity at 10 uM relative to control; how it was run: as §1
[3] = target: Cyclin-dependent kinase 5 (Homo sapiens) (UniProt Q00535); test: Inhibition of CDK5 assessed as residual activity at 10 uM relative to control
[4] = target: Serine/threonine-protein kinase Sgk1 (Homo sapiens) (UniProt O00141); test: Inhibition of SGK assessed as residual activity at 10 uM relative to control
[5] = target: Serine/threonine-protein kinase SBK1 (Homo sapiens) (UniProt Q52WX2); test: Inhibition of SBK1 assessed as residual activity at 10 uM relative to control
[6] = target: Mitogen-activated protein kinase kinase kinase 4 (Homo sapiens) (UniProt Q9Y6R4); test: Inhibition of MAP3K4 assessed as residual activity at 10 uM relative to control
[7] = system: Mast/stem cell growth factor receptor Kit (Homo sapiens), P10721 [V559D]; test: Inhibition of KIT V559D mutant assessed as residual activity at 10 uM relative to control
[8] = target: Mast/stem cell growth factor receptor Kit (Homo sapiens) (UniProt P10721); test: Inhibition of KIT assessed as residual activity at 10 uM relative to control
[9] = target: Interleukin-1 receptor-associated kinase 4 (Homo sapiens) (UniProt Q9NWZ3); test: Inhibition of IRAK4 assessed as residual activity at 10 uM relative to control
[10] = target: Insulin receptor-related protein (Homo sapiens) (UniProt P14616); test: Inhibition of INSRR assessed as residual activity at 10 uM relative to control
[11] = target: Inhibitor of nuclear factor kappa-B kinase subunit alpha (Homo sapiens) (UniProt O15111); test: Inhibition of IKK-alpha assessed as residual activity at 10 uM relative to control
[12] = target: Ribosomal protein S6 kinase alpha-6 (Homo sapiens) (UniProt Q9UK32); test: Inhibition of RSK4 N-terminal domain 1 assessed as residual activity at 10 uM relative to control
[13] = target: Rho-associated protein kinase 1 (Homo sapiens) (UniProt Q13464); test: Inhibition of ROCK1 assessed as residual activity at 10 uM relative to control
[14] = target: Dual serine/threonine and tyrosine protein kinase (Homo sapiens) (UniProt Q6XUX3); test: Inhibition of RIPK5 assessed as residual activity at 10 uM relative to control
[15] = target: Serine/threonine-protein kinase PknB (Mycobacterium tuberculosis) (UniProt P9WI81); test: Inhibition of Mycobacterium tuberculosis PKNB assessed as residual activity at 10 uM relative to control
[16] = system: Tyrosine-protein kinase ABL1 (Homo sapiens), P00519 [E255K]; test: Inhibition of phosphorylated ABL1 E255K mutant assessed as residual activity at 10 uM relative to control
[17] = target: Cyclin-dependent kinase 2/cyclin A (Homo sapiens) (UniProt P24941+P20248+P78396); test: Inhibition of CDK2-Cyclin A assessed as residual activity at 1 uM; type: protein-complex assay
[18] = target: Protein-tyrosine kinase 6 (Homo sapiens) (UniProt Q13882); test: Inhibition of BRK assessed as residual activity at 1 uM
How it was run: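 Radioactivity-based enzymatic assay against a panel of 131 kinases (Dundee profiling). Activity remaining was measured with compound present at the stated concentration.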

[19] = target: Angiopoietin-1 receptor (Homo sapiens) (UniProt Q02763); test: Inhibition of TIE2 assessed as residual activity at 10 uM
[20] = target: Receptor-interacting serine/threonine-protein kinase 2 (Homo sapiens) (UniProt O43353); test: Inhibition of RIPK2 assessed as residual activity at 10 uM
[21] = system: Receptor-type tyrosine-protein kinase FLT3 (Homo sapiens), P36888 [D835H]; test: Inhibition of FLT3 D835H mutant assessed as residual activity at 10 uM relative to control
[22] = system: Epidermal growth factor receptor (Homo sapiens), P00533 [L858R,T790M]; test: Inhibition of EGFR L858R,T790M mutant assessed as residual activity at 10 uM relative to control; type: protein assay; how it was run: as §1
[23] = target: Tyrosine-protein kinase SYK (Homo sapiens) (UniProt P43405); test: Inhibition of SYK assessed as residual activity at 1 uM
[24] = target: Serine/threonine-protein kinase 33 (Homo sapiens) (UniProt Q9BYT3); test: Inhibition of STK33 assessed as residual activity at 1 uM
Plasma = test: AUClast in Swiss albino mouse plasma at 1 mg/kg, iv; type: ADME, organism-based; set-up: time 0 - last, dose 1 mg/kg, route intravenous; details: in vivo
How it was run: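 Male Swiss Albino mice, single dose given intravenously (1 mg/kg) or orally (10 mg/kg). Drug measured in plasma and brain, with AUClast taken for each. The brain/plasma ratio is based on AUClast, and oral bioavailability is derived from the IV and PO plasma data.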

[25] = target: Mitogen-activated protein kinase 13 (Homo sapiens) (UniProt O15264); test: Inhibition of p38-delta assessed as residual activity at 10 uM relative to control
[26] = target: Mitogen-activated protein kinase 11 (Homo sapiens) (UniProt Q15759); test: Inhibition of p38-beta assessed as residual activity at 10 uM relative to control
[27] = target: Serine/threonine-protein kinase OSR1 (Homo sapiens) (UniProt O95747); test: Inhibition of OSR1 assessed as residual activity at 10 uM relative to control
[28] = target: Serine/threonine-protein kinase MRCK beta (Homo sapiens) (UniProt Q9Y5S2); test: Inhibition of MRCKB assessed as residual activity at 10 uM relative to control
[29] = target: Mitogen-activated protein kinase kinase kinase 9 (Homo sapiens) (UniProt P80192); test: Inhibition of MLK1 assessed as residual activity at 10 uM relative to control
[30] = target: Serine/threonine-protein kinase DCLK2 (Homo sapiens) (UniProt Q8N568); test: Inhibition of DCAMKL2 assessed as residual activity at 10 uM relative to control; how it was run: as §1
[31] = target: Leucine-rich repeat serine/threonine-protein kinase 2 (Homo sapiens) (UniProt Q5S007); details: 0.01 to 1 uM
[32] = system: Leucine-rich repeat serine/threonine-protein kinase 2 (Homo sapiens), Q5S007 [A2016T]; details: HEK293, 1 to 3 uM

Sequence of Serine/threonine-protein kinase 33 (Homo sapiens) (Q9BYT3 whole entry, looked up): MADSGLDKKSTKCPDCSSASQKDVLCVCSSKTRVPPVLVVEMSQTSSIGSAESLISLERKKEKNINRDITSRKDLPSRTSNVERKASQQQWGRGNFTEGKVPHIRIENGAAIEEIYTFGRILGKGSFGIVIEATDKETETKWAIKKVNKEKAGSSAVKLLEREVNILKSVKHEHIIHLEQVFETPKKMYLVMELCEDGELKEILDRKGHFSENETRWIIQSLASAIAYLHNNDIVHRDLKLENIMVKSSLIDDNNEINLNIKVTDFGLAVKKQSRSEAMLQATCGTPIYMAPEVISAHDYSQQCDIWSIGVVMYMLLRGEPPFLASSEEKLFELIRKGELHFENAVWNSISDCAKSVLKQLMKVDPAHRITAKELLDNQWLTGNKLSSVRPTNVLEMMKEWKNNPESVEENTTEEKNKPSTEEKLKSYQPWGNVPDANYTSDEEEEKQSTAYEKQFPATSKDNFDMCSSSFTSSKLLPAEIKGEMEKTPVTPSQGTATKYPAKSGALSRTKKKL
Sequence of Casein kinase I isoform gamma-2 (Homo sapiens) (P78368 whole entry, looked up, canonical isoform): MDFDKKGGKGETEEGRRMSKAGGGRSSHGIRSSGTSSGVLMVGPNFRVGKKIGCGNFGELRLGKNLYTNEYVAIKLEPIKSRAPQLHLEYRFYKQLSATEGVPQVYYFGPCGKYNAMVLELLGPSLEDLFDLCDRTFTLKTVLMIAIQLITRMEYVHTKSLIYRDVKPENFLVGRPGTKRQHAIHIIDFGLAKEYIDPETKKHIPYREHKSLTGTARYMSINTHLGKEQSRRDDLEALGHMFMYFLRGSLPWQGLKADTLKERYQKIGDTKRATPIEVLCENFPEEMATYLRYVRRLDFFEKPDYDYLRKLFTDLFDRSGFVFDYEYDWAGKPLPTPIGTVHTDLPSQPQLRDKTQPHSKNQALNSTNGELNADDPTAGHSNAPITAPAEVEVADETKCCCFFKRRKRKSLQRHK
Sequence of Angiopoietin-1 receptor (Homo sapiens) (Q02763 whole entry): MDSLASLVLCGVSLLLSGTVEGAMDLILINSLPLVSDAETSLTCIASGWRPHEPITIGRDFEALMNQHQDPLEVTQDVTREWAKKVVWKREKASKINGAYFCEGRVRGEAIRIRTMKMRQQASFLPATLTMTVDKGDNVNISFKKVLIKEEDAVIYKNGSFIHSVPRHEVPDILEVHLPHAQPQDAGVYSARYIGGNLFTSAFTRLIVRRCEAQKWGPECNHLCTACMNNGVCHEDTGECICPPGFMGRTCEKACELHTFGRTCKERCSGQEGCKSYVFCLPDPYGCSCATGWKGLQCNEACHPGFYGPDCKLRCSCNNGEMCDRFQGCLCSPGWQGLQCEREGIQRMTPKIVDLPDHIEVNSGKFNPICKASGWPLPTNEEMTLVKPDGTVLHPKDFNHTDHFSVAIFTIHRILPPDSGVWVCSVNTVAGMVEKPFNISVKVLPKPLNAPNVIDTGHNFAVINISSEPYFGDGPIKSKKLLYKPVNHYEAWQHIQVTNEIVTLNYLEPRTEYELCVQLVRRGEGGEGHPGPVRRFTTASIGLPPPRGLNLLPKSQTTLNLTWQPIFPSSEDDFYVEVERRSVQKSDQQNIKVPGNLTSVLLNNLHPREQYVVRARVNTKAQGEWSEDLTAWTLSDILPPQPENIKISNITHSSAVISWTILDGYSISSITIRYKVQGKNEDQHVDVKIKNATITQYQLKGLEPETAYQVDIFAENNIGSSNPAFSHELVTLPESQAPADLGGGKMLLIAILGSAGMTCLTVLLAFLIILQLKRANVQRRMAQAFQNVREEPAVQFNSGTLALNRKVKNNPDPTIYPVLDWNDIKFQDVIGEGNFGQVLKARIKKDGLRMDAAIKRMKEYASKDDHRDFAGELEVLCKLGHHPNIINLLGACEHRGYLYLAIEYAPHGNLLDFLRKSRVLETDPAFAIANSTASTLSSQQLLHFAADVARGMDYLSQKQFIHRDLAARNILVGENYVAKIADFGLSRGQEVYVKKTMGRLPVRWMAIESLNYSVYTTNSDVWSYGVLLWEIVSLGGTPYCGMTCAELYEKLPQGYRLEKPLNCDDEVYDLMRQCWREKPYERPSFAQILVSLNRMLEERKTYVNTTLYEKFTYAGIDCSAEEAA
Sequence of Insulin receptor-related protein (Homo sapiens) (P14616 27-742 limits assumed): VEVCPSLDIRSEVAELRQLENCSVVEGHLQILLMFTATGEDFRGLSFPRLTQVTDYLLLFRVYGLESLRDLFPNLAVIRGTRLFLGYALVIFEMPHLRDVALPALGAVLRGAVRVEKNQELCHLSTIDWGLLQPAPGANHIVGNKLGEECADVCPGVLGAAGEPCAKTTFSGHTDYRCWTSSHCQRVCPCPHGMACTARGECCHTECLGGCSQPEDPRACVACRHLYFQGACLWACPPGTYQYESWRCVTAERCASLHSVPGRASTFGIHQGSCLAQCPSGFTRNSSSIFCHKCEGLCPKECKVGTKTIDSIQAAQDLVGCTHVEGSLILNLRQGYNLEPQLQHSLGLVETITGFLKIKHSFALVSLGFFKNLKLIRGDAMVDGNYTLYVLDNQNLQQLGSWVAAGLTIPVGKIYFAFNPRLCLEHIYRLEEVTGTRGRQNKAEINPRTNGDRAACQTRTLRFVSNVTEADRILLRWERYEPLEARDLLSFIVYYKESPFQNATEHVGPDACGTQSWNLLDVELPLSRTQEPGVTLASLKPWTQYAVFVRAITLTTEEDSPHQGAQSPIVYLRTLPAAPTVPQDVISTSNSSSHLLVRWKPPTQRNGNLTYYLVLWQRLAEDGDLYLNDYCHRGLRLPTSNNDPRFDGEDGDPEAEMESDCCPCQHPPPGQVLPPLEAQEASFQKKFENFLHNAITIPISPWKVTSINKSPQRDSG
Sequence of Insulin receptor-related protein (Homo sapiens) (P14616 747-1297 limits assumed): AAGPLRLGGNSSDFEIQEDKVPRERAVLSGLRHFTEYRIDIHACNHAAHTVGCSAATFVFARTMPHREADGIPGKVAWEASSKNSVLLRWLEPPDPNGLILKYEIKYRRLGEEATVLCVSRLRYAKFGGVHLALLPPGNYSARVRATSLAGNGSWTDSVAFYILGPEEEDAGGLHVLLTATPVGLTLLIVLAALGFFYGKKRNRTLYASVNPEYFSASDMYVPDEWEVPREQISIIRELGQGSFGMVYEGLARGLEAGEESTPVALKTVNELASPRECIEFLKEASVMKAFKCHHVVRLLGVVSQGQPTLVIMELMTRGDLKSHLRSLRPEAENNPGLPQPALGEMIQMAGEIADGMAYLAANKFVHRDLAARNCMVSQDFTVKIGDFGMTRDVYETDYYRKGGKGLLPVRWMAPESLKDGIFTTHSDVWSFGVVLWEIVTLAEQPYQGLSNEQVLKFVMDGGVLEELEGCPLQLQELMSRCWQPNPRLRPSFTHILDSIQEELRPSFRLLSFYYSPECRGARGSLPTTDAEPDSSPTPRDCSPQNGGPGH
Sequence of Serine/threonine-protein kinase PknB (Mycobacterium tuberculosis) (P9WI81 whole entry): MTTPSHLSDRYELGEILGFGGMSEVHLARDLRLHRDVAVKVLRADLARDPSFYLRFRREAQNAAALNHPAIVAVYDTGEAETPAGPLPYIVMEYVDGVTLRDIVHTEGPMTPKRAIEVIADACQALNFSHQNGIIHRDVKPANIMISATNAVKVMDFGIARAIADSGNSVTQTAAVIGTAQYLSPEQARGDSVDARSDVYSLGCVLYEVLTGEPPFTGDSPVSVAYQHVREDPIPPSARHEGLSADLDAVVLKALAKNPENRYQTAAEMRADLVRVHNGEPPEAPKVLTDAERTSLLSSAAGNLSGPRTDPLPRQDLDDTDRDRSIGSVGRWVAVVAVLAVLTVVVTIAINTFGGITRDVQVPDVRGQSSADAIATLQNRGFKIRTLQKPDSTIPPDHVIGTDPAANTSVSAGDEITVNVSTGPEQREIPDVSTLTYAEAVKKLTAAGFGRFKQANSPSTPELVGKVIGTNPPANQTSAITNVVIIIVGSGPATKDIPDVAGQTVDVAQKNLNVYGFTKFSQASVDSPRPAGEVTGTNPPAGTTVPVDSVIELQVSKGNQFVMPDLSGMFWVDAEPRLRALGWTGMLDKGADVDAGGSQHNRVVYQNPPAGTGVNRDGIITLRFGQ
Sequence of Cyclin-dependent kinase 5 (Homo sapiens) (Q00535 whole entry, looked up): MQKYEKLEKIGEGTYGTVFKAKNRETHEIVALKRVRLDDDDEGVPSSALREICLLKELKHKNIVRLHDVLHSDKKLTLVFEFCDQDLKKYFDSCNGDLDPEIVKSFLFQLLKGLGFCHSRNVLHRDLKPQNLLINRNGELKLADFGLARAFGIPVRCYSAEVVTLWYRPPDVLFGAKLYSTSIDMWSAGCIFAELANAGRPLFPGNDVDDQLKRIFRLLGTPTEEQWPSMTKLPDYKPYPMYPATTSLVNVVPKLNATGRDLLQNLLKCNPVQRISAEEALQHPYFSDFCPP
Sequence of Serine/threonine-protein kinase OSR1 (Homo sapiens) (O95747 2-527 limits assumed): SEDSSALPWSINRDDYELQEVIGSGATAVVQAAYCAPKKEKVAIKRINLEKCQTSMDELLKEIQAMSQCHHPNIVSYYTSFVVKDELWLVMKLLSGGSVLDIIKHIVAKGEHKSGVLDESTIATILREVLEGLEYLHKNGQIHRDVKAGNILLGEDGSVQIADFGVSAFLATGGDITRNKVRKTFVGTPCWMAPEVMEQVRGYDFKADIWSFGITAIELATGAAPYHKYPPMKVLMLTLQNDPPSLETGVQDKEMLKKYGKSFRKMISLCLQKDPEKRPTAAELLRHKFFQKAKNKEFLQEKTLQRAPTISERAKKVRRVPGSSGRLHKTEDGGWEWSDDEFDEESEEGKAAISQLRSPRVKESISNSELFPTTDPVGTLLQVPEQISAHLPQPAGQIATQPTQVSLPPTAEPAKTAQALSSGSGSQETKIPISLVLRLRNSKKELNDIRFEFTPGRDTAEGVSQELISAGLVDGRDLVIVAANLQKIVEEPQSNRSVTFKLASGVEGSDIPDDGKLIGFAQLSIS

For O=C(Nc1cccnc1)c1cc(-c2ccnc(F)c2)ccc1OCc1ccccc1, the Activity [1] was 27%, the Activity [2] was 68% and the Activity [3] was 70%. It also gave an Activity [4] of 33%, an Activity [5] of 46% and an Activity [6] of 80%. For the same molecule, the Activity [7] was 70%, the Activity [8] was 39% and the Activity [9] was 58%. The Activity [10] was 71%, the Activity [11] was 58% and the Activity [12] was 71%. It also gave an Activity [13] of 38%, an Activity [14] of 69% and an Activity [15] of 72%. It also gave an Activity [16] of 75%, an Activity [17] of 113% and an Activity [18] of 103%. It also gave an Activity [19] of 133%, an Activity [20] of 56% and an Activity [21] of 13%. It also gave an Activity [22] of 46%, an Activity [23] of 115% and an Activity [24] of 64%. The AUClast (Plasma) was 519.6 ng·h/mL, the Activity [25] was 75% and the Activity [26] was 74%. For the same molecule, the Activity [27] was 63%, the Activity [28] was 59% and the Activity [29] was 74%. The Activity [30] was 48%, the inhibition [31] was “Active” and the inhibition [32] was “Active”.
